In experiment [1] the target is T1, Cannabinoid receptor 1 (Homo sapiens, UniProt P21554). Briefly: Displacement of [3H]CP-55940 from human CB1 receptor expressed in CHO cell membrane after 90 mins by scintillation counting analysis. Type of experiment: cell membranes. The method in brief:
(§1)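 Membranes from CHO cells stably expressing human CB₁ (G418-maintained), suspended in 50 mM Tris-HCl, 0.5% BSA, 5 mM MgCl₂, 2.5 mM EDTA, pH 7.4. Displacement of 0.5 nM [³H]CP-55,940 by 1 nM–10 μM compound, 90 min, 30 °C. Filtration on GF/C, scintillation counting. Cheng-Prusoff Ki, LIGAND fitting; mean SEM, n = 4.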
Background: In a radioligand displacement assay an active substance lowers the binding of a labelled ligand.

The target of experiment [2] is Cannabinoid receptor 1 (Rattus norvegicus, UniProt P20272). Description: Displacement of [3H]CP-55940 from Sprague-Dawley rat brain CB1 receptor after 90 mins by scintillation counting analysis. The gist of the method:
(§2)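 Competition with [³H]CP-55,940 (1.0 nM stated in rat CB₁ section; 0.5 nM in general protocol) against 1 nM–10 μM compound, 90 min at 30 °C. GF/C filtration, scintillation counting. Ki via Cheng-Prusoff; mean SEM, n = 4.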

For a further experiment, the species on record is Homo sapiens. Description: Selectivity index, ratio of Ki for human CB1 receptor to Ki for human CB2 receptor.
For experiment [3], the target named is T2, Cannabinoid receptor 2 (Homo sapiens, UniProt P34972). Briefly: Inverse agonist activity at human CB2 receptor expressed in CHO cell membrane assessed as increase in forskolin-stimulated cAMP production by scintillation counting analysis. Type of experiment: functional, cell membranes.
The target in experiment [4] is T2, Cannabinoid receptor 2. Description: Inverse agonist activity at human CB2 receptor expressed in CHO cell membrane assessed as increase in forskolin-stimulated cAMP production at 10 uM by scintillation counting analysis relative to WIN55212-2. The gist of the method:
(§3)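 Whole hCB₂ CHO cells (1 × 10⁶/assay) in HEPES-buffered saline with glucose, pH 7.4, preincubated 10 min at 37 °C with 0.5 mM Ro 20-1724. Compound at 1 or 10 μM with 1 μM forskolin. Stopped with cold 6% TCA, ether-extracted; cAMP measured by [³H]cAMP competition binding with adrenal binding protein. Expressed as % increase versus WIN 55,212-2 (set −100%); n = 4.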
In general terms: cAMP levels reflect the balance of adenylyl cyclase and phosphodiesterase activity.

Experiment [5] concerns the target T3, Cannabinoid receptor 2 (Rattus norvegicus, UniProt Q9QZN9).
T3 sequence (Q9QZN9 whole entry): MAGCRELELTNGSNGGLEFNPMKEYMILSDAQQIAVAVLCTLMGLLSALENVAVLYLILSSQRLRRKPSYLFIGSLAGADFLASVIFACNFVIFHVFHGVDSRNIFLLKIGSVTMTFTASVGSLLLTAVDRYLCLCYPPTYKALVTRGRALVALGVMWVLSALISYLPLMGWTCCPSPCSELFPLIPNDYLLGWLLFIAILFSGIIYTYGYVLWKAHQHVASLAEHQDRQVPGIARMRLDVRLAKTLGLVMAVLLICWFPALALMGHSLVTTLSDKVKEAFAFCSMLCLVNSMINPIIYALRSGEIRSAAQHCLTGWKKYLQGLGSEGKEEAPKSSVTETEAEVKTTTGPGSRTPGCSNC
Description: Displacement of [3H]CP-55940 from Sprague-Dawley rat spleen CB2 receptor after 60 mins by scintillation counting analysis. The method in brief: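 Competed against 0.5 nM [³H]CP-55,940 using 1 nM–10 μM compound for 60 min at 30 °C. Bound ligand collected on GF/C filters and counted. Ki from IC50 by Cheng-Prusoff; mean SEM of n = 4.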

Experiment [6] has as its target T2, Cannabinoid receptor 2. Description: Inverse agonist activity at human CB2 receptor expressed in CHO cell membrane assessed as increase in forskolin-stimulated cAMP production at 1 uM by scintillation counting analysis relative to WIN55212-2. The gist of the method:
as §3

The target in experiment [7] is T2, Cannabinoid receptor 2. Description: Displacement of [3H]CP-55940 from human CB2 receptor expressed in CHO cell membrane after 60 mins by scintillation counting analysis. Type of experiment: cell membranes. The gist of the method: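 Human CB₂-expressing CHO cell membranes in 50 mM Tris-HCl, 0.5% BSA, 5 mM MgCl₂, 1 mM EDTA, pH 7.4. Binding of 0.5 nM [³H]CP-55,940 competed with 1 nM–10 μM compound for 60 min at 30 °C, then GF/C filtration and scintillation counting. Ki by Cheng-Prusoff from IC50; mean SEM of n = 4.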

The target in experiment [8] is T2, Cannabinoid receptor 2. Description: Inverse agonist activity at human CB2 receptor expressed in CHO cell membrane assessed as increase in forskolin-stimulated cAMP production at 1 to 10 uM by scintillation counting analysis in presence of WIN55212-2.
Experiment [9] deals with T1, Cannabinoid receptor 1. Description: Displacement of [3H]CP-55940 from human CB1 receptor expressed in CHO cell membrane at > 10 uM after 90 mins by scintillation counting analysis. Type of experiment: cell membranes. The gist of the method: as §1
The target of experiment [10] is Cannabinoid receptor 1 (Rattus norvegicus) (UniProt P20272). Description: Displacement of [3H]CP-55940 from Sprague-Dawley rat brain CB1 receptor at > 10 uM after 90 mins by scintillation counting analysis. The gist of the method: as §2

The structures appear in SMILES notation. Activity calls are given as the source filed them. The calls are words filed in the database; no cut-off is given here.

T2 sequence (P34972 whole entry): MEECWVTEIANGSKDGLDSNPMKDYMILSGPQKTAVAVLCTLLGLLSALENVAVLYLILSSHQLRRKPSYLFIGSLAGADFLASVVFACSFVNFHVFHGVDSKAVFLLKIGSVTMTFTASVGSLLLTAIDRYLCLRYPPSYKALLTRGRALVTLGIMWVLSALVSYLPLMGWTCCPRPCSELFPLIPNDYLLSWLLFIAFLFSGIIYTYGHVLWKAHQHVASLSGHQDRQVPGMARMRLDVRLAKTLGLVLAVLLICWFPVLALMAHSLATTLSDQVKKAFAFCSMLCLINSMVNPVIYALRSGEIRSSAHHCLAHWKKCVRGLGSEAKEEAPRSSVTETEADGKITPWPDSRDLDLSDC
T1 sequence (P21554 whole entry): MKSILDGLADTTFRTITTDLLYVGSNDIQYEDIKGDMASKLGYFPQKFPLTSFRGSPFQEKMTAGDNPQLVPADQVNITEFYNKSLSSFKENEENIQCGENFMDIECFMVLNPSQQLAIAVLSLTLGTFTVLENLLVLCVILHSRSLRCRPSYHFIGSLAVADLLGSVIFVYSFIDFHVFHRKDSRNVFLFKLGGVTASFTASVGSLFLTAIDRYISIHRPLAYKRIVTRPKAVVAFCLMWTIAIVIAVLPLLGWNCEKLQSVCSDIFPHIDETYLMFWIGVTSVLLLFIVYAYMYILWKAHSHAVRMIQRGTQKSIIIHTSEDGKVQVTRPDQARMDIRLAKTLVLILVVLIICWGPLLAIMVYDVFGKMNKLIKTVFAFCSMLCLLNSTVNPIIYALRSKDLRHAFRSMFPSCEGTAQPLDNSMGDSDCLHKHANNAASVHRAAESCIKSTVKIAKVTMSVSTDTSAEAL
Chain of Cannabinoid receptor 1 (Rattus norvegicus, UniProt P20272) (P20272 whole entry): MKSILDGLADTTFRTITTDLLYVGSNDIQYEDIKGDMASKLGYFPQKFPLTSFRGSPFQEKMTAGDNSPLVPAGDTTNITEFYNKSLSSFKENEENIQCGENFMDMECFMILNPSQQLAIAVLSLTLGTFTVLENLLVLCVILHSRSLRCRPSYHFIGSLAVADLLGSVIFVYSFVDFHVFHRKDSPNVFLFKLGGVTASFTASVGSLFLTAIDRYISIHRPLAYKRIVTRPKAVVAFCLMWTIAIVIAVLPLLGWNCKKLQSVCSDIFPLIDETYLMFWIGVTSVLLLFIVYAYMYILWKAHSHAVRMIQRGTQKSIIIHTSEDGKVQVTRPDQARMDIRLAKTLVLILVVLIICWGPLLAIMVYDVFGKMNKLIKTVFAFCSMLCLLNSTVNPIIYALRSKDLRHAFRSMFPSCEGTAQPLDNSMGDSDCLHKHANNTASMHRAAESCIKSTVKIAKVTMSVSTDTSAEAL
Chain of Cannabinoid receptor 1 (Rattus norvegicus) (P20272 whole entry): as above

A word on the Ki: it is a measure of affinity in units of concentration, obtained from inhibition or displacement. One may read the EC50 as the midpoint of the concentration-response curve. For the molecule `CCCCCn1cc(C(=O)NC23CC4CC(CC(C4)C2)C3)c(=O)n2nc(CC)cc12`, the Ki is 120 nM at Cannabinoid receptor 1 [1], 150 nM at Cannabinoid receptor 1 [2], 0.96 nM at Cannabinoid receptor 2 [5] and 0.84 nM at Cannabinoid receptor 2 [7]. Also, the Ratio Ki in the experiment filed under Homo sapiens came out at 143. Also, on Cannabinoid receptor 2 [3], the EC50 came out at 95 nM. For the same molecule, the Activity on Cannabinoid receptor 2 [4] came to 243%; on Cannabinoid receptor 2 [6] it was 173%. In addition, on Cannabinoid receptor 2 [8], the outcome was Active.

For the molecule `CCCCCn1cc(C(=O)NC2CCCCCC2)c(=O)n2nc(C(C)(C)C)cc12`, the Ki turned out to be 605 nM on Cannabinoid receptor 1 [1], 650 nM at Cannabinoid receptor 1 [2], 7.52 nM at Cannabinoid receptor 2 [5] and 7.22 nM at Cannabinoid receptor 2 [7]. The Ratio Ki in the experiment listed under Homo sapiens came out at 84. Besides, the EC50 on Cannabinoid receptor 2 [3] was 351 nM. In addition, the values for the Activity at Cannabinoid receptor 2 [4] and on Cannabinoid receptor 2 [6] were 213% and 151%, respectively.

With `CCCCCn1cc(C(=O)NC23CC4CC(CC(C4)C2)C3)c(=O)n2nc(-c3ccccc3)cc12`, the Ki on Cannabinoid receptor 1 [1] is over 10000 nM; on Cannabinoid receptor 1 [2], over 10000 nM; on Cannabinoid receptor 2 [5], 2.74 nM; on Cannabinoid receptor 2 [7], 2.56 nM. The Activity is 43% on Cannabinoid receptor 1 [9], 195% on Cannabinoid receptor 2 [4], 163% on Cannabinoid receptor 2 [6] and 40% in experiment [10]. Also, the Ratio Ki in the experiment listed under Homo sapiens was over 3910. The EC50 at Cannabinoid receptor 2 [3] worked out at 195 nM.

As for `CCCCCn1cc(C(=O)NC2CCCCCC2)c(=O)n2nc(-c3ccc(Cl)cc3)cc12`, the Ki at Cannabinoid receptor 1 [1] was over 10000 nM; at Cannabinoid receptor 1 [2] it was over 10000 nM; on Cannabinoid receptor 2 [5], 6.53 nM; at Cannabinoid receptor 2 [7], 6.31 nM. In addition, the Activity at Cannabinoid receptor 1 [9] was 40%; on Cannabinoid receptor 2 [4], 162%; on Cannabinoid receptor 2 [6], 121%; in experiment [10] it was 47%. Also, the Ratio Ki in the experiment listed under Homo sapiens is over 1580.

Values taken from ChEMBL document CHEMBL2380310, “Discovery of 7-oxopyrazolo[1,5-a]pyrimidine-6-carboxamides as potent and selective CB(2) cannabinoid receptor inverse agonists” (J Med Chem, 2013).
